{"source": "ChEMBL document CHEMBL4699441", "about": "“Identification and Preclinical Evaluation of the Bicyclic Pyrimidine γ-Secretase Modulator BMS-932481” (ACS Med Chem Lett, 2019)", "key": {"[1]": {"experiment": "Plasma exposure (AUC) in rat at 10 mg/kg measured after 24 hrs"}, "[2]": {"experiment": "Oral bioavailability in Beagle dog at 1 mg/kg dosed as nano suspension measured up to 24 hrs by LC-MS/MS analysis", "format": "ADME, organism-based, Canis lupus familiaris", "settings": "in vivo", "summary_of_the_method": "(§1)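 Oral dosing as a nanosuspension in Sprague–Dawley rat, male Beagle dog and male cynomolgus monkey; dogs pretreated with pentagastrin.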"}, "[3]": {"experiment": "Ratio of drug level in brain to plasma in Harlan Sprague-Dawley rat at 10 mg/kg, po measured after 5 hrs", "format": "ADME, organism-based", "settings": "read-out: BPR"}, "Brain": {"tested_on": "Brain", "experiment": "Antialzheimer activity in rat brain assessed as reduction in amyloid beta (1 to 42) AUC at 3 mg/kg measured after 24 hrs relative to control", "format": "functional", "parameters": "scale not given: the % may be the effect or the level left", "summary_of_the_method": "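Rats dosed orally; brain Aβ1-42 followed over 24 h, and the reduction in brain Aβ1-42 AUC integrated over 0–24 h was fitted to an indirect response PK/PD model.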"}, "Cytochrome P450 2C19": {"target": "Cytochrome P450 2C19 (Homo sapiens, UniProt P33261)", "sequence (P33261 whole entry)": "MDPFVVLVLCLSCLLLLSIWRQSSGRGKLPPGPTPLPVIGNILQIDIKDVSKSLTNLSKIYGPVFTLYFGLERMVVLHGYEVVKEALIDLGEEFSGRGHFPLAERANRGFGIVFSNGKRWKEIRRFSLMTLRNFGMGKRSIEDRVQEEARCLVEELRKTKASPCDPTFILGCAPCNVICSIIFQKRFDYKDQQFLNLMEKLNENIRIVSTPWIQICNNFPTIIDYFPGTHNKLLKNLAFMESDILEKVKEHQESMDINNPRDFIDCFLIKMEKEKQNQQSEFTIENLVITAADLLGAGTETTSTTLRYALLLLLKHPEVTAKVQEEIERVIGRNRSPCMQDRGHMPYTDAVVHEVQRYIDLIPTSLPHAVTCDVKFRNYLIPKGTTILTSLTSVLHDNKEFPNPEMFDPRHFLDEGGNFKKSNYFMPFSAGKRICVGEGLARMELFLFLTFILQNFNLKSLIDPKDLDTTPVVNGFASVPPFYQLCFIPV", "experiment": "Inhibition of CYP2C19 in human liver microsomes", "format": "ADME"}, "H4 [4]": {"tested_on": "H4", "experiment": "Inhibition of amyloid beta (1 to 40) secretion in human H4 cells overexpressing APP incubated for 24 hrs by MALDI-TOF mass spectrometric analysis", "format": "functional, cell-based"}, "[5]": {"experiment": "Toxicity in rat assessed as change in notch related goblet cell metaplasia in the duodenum at 100 mg/kg, po administered for 2 week", "format": "organism-based", "settings": "in vivo, 336 h, time 2 weeks"}, "[6]": {"experiment": "Fraction unbound in Sprague-Dawley rat plasma measured after 24 hrs by LC-MS/MS analysis", "format": "ADME, cell-free"}, "[7]": {"experiment": "Oral bioavailability in Sprague-Dawley rat at 2 mg/kg dosed as nano suspension measured up to 24 hrs by LC-MS/MS analysis", "format": "ADME, organism-based", "settings": "in vivo", "summary_of_the_method": "as §1"}, "[8]": {"experiment": "Metabolic stability in Beagle dog assessed as half life incubated for 24 hrs by LC-MS/MS analysis", "format": "ADME, Canis lupus familiaris"}, "[9]": {"experiment": "Inhibition of amyloid beta (1 to 42) secretion in human H4 cells overexpressing APP incubated for overnight by HTRF analysis", "format": "functional, cell-based"}, "H4 [10]": {"tested_on": "H4", "experiment": "Inhibition of amyloid beta (1 to 42) secretion in human H4 cells overexpressing APP incubated for 24 hrs by MALDI-TOF mass spectrometric analysis", "format": "functional, cell-based"}, "[11]": {"experiment": "Induction of CYP3A4 mRNA expression in human hepatocytes at 1 uM relative to control", "format": "ADME, cell-based, Hepatocyte"}, "[12]": {"experiment": "Plasma exposure (AUC) in rat at 3 mg/kg measured after 24 hrs"}, "[13]": {"experiment": "Metabolic stability in Sprague-Dawley rat assessed as half life incubated for 24 hrs by LC-MS/MS analysis", "format": "ADME"}, "[14]": {"target": "Gamma-secretase (Homo sapiens) (UniProt Q96BI3+Q9NZ42+Q8WW43+P49768+Q92542+P49810)", "experiment": "Modulation of gamma-secretase in human H4 cells overexpressing APP incubated assessed as increase in amyloid beta (1 to 37) secretion for 24 hrs by MALDI-TOF mass spectrometric analysis", "format": "cell-based", "settings": "filed as modulator", "summary_of_the_method": "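H4-APPsw cells treated with compound; secreted Aβ species quantified by mass spectrometry; total Aβ1-x checked by ELISA up to 10 μM.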"}, "[15]": {"experiment": "Toxicity in rat assessed as change in bilirubin secretion at 10 to 100 mg/kg, po administered for 2 week", "format": "organism-based", "settings": "in vivo, 336 h, dose 10-100 mg/kg, time 2 weeks"}, "[16]": {"experiment": "Toxicity in rat assessed as change in gamma-secretase modulator function at 100 mg/kg, po administered for 2 week", "format": "organism-based", "settings": "in vivo, 336 h, time 2 weeks"}, "[17]": {"experiment": "Induction of necrosis in rat at 100 mg/kg, po administered for 2 week", "format": "organism-based", "settings": "in vivo, 336 h, time 2 weeks", "summary_of_the_method": "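Rats given oral doses of 10, 30 or 100 mg/kg daily for 2 weeks in a repeat-dose toxicity study.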"}, "[18]": {"target": "Voltage-gated inwardly rectifying potassium channel KCNH2 (Homo sapiens, UniProt Q12809)", "sequence (Q12809 whole entry)": "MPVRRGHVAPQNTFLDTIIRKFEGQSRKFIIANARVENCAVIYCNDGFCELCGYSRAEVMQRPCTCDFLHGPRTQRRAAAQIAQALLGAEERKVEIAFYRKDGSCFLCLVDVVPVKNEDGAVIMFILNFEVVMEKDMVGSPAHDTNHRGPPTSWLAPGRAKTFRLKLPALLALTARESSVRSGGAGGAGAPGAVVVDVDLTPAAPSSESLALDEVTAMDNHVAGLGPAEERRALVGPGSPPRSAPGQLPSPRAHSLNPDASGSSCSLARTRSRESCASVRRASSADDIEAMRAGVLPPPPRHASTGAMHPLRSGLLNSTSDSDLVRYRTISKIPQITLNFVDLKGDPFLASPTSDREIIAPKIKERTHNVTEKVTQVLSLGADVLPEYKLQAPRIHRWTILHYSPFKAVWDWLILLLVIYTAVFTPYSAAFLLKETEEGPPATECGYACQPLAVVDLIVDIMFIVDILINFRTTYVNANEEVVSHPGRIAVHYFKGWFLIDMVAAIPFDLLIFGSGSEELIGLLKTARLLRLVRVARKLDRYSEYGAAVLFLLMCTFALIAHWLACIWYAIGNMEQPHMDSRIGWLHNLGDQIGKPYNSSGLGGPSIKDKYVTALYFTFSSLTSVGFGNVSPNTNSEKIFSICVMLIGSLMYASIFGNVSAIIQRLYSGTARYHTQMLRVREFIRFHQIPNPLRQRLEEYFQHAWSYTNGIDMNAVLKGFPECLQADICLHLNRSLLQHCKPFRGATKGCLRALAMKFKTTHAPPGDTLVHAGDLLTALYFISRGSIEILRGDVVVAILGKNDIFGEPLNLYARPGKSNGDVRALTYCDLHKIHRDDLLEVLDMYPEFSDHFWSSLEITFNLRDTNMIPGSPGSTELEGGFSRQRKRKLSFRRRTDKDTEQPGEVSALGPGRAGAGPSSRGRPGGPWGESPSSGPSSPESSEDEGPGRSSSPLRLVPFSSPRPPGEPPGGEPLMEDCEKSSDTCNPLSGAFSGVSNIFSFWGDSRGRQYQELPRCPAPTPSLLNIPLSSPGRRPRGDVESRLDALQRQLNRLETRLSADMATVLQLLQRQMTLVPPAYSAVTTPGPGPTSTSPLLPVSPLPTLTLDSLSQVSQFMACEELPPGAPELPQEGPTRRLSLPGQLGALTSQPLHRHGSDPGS", "experiment": "Inhibition of human ERG by patch clamp method"}, "Cytochrome P450 2D6": {"target": "Cytochrome P450 2D6 (Homo sapiens, UniProt P10635)", "sequence (P10635 whole entry)": "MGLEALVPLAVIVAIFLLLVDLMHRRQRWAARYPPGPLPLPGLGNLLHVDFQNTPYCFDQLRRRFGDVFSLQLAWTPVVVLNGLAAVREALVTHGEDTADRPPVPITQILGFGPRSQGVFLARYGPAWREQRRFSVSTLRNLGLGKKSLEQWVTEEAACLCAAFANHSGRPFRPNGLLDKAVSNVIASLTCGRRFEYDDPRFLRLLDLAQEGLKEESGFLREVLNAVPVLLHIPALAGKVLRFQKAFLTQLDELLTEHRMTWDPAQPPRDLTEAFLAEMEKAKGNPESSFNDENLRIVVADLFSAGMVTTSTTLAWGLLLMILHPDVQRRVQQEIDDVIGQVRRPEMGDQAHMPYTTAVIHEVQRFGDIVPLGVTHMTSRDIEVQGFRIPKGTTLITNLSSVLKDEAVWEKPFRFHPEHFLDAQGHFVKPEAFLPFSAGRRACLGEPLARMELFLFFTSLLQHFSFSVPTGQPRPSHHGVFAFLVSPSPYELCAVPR", "experiment": "Inhibition of CYP2D6 in human liver microsomes", "format": "ADME"}, "[19]": {"experiment": "Cardiotoxicity in unconscious telemeterized rabbit assessed as increase in QTcv time at 3 mg/kg", "format": "toxicity, organism-based, Oryctolagus cuniculus", "settings": "in vivo"}, "Cytochrome P450 3A4 [20]": {"target": "T1, Cytochrome P450 3A4 (Homo sapiens, UniProt P08684)", "T1 sequence (P08684 whole entry)": "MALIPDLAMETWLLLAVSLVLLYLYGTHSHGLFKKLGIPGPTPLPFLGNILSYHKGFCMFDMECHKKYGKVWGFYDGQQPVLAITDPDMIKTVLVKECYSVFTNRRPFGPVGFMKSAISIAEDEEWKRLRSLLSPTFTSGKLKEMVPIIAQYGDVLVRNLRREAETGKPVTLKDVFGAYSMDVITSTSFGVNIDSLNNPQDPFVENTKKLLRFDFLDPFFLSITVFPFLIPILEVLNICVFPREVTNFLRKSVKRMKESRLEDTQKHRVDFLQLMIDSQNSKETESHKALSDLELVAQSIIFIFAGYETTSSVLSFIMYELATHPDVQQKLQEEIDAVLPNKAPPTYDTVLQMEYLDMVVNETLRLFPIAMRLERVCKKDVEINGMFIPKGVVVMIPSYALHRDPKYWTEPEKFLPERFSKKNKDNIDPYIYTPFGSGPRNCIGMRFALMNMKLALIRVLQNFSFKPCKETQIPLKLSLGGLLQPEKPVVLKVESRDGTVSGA", "experiment": "Time dependent inhibition of CYP3A4 in human liver microsomes assessed as inactivation constant", "format": "ADME"}, "[21]": {"experiment": "Half life in Sprague-Dawley rat at 2 mg/kg, iv measured up to 24 hrs by LC-MS/MS analysis", "format": "ADME, organism-based", "settings": "in vivo", "summary_of_the_method": "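Sprague-Dawley rats, 2 mg/kg by 5 min iv infusion in 9:1 PEG:EtOH, n=5.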"}, "[22]": {"experiment": "Hemodynamic activity in unconscious telemeterized rabbit assessed as increase in blood pressure at >= 10 mg/kg", "format": "ADME, organism-based, Oryctolagus cuniculus", "settings": "in vivo"}, "Cytochrome P450 3A4 [23]": {"target": "T1, Cytochrome P450 3A4", "experiment": "Inhibition of CYP3A4 in human liver microsomes measured after 30 mins", "format": "ADME"}, "[24]": {"experiment": "Toxicity in rat assessed as reduction in food consumption at 100 mg/kg, po administered for 2 week", "format": "organism-based", "settings": "in vivo, 336 h, time 2 weeks"}, "[25]": {"experiment": "Hemodynamic activity in conscious telemeterized rat assessed as change in heart rate at >= 10 mg/kg", "format": "ADME, organism-based", "settings": "in vivo"}, "[26]": {"experiment": "Cmax in Beagle dog at 300 mg/kg, po measured up to 24 hrs by LC-MS/MS analysis", "format": "ADME, organism-based, Canis lupus familiaris", "parameters": "route oral, dose 300 mg/kg, time >=24", "settings": "in vivo", "summary_of_the_method": "(§2)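 Dogs given an acute single oral dose of 300 mg/kg; plasma Cmax and AUC measured alongside bilirubin and other clinical pathology assessments.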"}, "[27]": {"experiment": "AUC in Beagle dog at 300 mg/kg, po measured up to 24 hrs by LC-MS/MS analysis", "format": "ADME, organism-based, Canis lupus familiaris", "parameters": "route oral, dose 300 mg/kg, time >=24", "settings": "in vivo", "summary_of_the_method": "as §2"}, "[28]": {"experiment": "Inhibition of total amyloid beta secretion in human H4 cells overexpressing APP at 50 uM", "format": "cell-based"}, "[29]": {"experiment": "Dissociation constant, pKa of compound", "format": "physicochemical"}, "[30]": {"experiment": "Octanol/water partition coefficient, logD of the compound at pH 7.4 by shake flask method", "format": "physicochemical"}, "[31]": {"experiment": "Cardiotoxicity in unconscious telemeterized rabbit assessed as increase in QTcv time at 10 mg/kg", "format": "toxicity, organism-based, Oryctolagus cuniculus", "settings": "in vivo"}, "[32]": {"experiment": "Toxicity in Beagle dog assessed as NOAEL administered for 1 month", "parameters": "species or system Canis lupus familiaris", "settings": "in vivo, 730 h, time 1 months"}, "[33]": {"experiment": "AUC (0 to 24 hrs) in Harlan Sprague-Dawley rat incubated for 24 hrs by LC-MS/MS analysis", "format": "ADME", "parameters": "time 24 hrs", "settings": "in vivo"}, "[34]": {"experiment": "Cardiotoxicity in unconscious telemeterized rabbit assessed as change in QTcf time at 3 mg/kg", "format": "toxicity, organism-based, Oryctolagus cuniculus", "settings": "in vivo"}, "[35]": {"experiment": "Aqueous solubility of the compound at pH 1", "format": "physicochemical", "settings": "buffer"}, "[36]": {"experiment": "Fraction unbound in mouse plasma measured after 24 hrs by LC-MS/MS analysis", "format": "ADME, cell-free"}, "[37]": {"experiment": "Volume of steady state distribution in cynomolgus monkey at 1 mg/kg, iv measured up to 24 hrs by LC-MS/MS analysis", "format": "ADME, organism-based, Macaca fascicularis", "settings": "in vivo", "summary_of_the_method": "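Male Beagle dog or male cynomolgus monkey; 1 mg/kg as 5 min iv infusion in 9:1 PEG:EtOH; n = 3; volume of distribution at steady state.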"}, "[38]": {"experiment": "Fraction unbound in human plasma measured after 24 hrs by LC-MS/MS analysis", "format": "ADME, cell-free"}, "[39]": {"experiment": "Inhibition of amyloid beta (1 to 40) secretion in human H4 cells overexpressing APP incubated for overnight by HTRF analysis", "format": "functional, cell-based"}}, "note": "Activity calls are given as the source filed them. No cut-off for these calls is given here.", "data": [{"smiles": "CNc1nc(Nc2ccc(-n3cnc(C)n3)c(OC)c2)nc2c1CC[C@H]2c1ccc(F)cc1", "values": [{"measurement": "AUC at 24 h", "setting": "[1]", "value": 32, "unit": "µM·h"}, {"measurement": "F", "setting": "[2]", "value": 85, "unit": "%"}, {"measurement": "Kp at 5 h", "setting": "[3]", "value": 0.23}, {"measurement": "Activity", "setting": "Brain", "value": 45, "unit": "%"}, {"measurement": "IC50", "setting": "Cytochrome P450 2C19", "value": 8300, "unit": "nM"}, {"measurement": "inhibition", "setting": "H4 [4]", "value": "Active"}, {"measurement": "Activity", "setting": "[5]", "value": "Non-Toxic"}, {"measurement": "Fu", "setting": "[6]", "value": 0.7, "unit": "%"}, {"measurement": "F", "setting": "[7]", "value": 98, "unit": "%"}, {"measurement": "t1/2", "setting": "[8]", "value": 27, "unit": "min"}, {"measurement": "IC50", "setting": "[9]", "value": 6.6, "unit": "nM"}, {"measurement": "inhibition", "setting": "H4 [10]", "value": "Active"}, {"measurement": "Activity", "setting": "[11]", "value": 16, "unit": "%"}, {"measurement": "AUC at 24 h", "setting": "[12]", "value": 9.7, "unit": "µM·h"}, {"measurement": "t1/2", "setting": "[13]", "value": 28, "unit": "min"}, {"measurement": "inhibition", "setting": "[14]", "value": "Active"}, {"measurement": "Activity", "setting": "[15]", "value": "Non-Toxic"}, {"measurement": "Activity", "setting": "[16]", "value": "Non-Toxic"}, {"measurement": "Activity", "setting": "[17]", "value": "Non-Toxic"}, {"measurement": "IC50", "setting": "[18]", "value": 1200, "unit": "nM"}, {"measurement": "IC50", "setting": "Cytochrome P450 2D6", "value": 18000, "unit": "nM"}, {"measurement": "Time", "setting": "[19]", "value": 4, "unit": "ms"}, {"measurement": "Kinact", "setting": "Cytochrome P450 3A4 [20]", "value": 0.47, "unit": "min⁻¹"}, {"measurement": "t1/2", "setting": "[21]", "value": 162, "unit": "min"}, {"measurement": "Activity", "setting": "[22]", "value": "Non-Toxic"}, {"measurement": "IC50", "setting": "Cytochrome P450 3A4 [23]", "value": 200, "unit": "nM"}, {"measurement": "Activity", "setting": "[24]", "value": "Non-Toxic"}, {"measurement": "Activity", "setting": "[25]", "value": "Non-Toxic"}, {"measurement": "Cmax", "setting": "[26]", "value": 14, "unit": "µM"}, {"measurement": "AUC", "setting": "[27]", "value": 180, "unit": "µM·h"}, {"measurement": "inhibition at 50 µM", "setting": "[28]", "value": 30, "unit": "%"}, {"measurement": "pKa", "setting": "[29]", "value": 2}, {"measurement": "logD", "setting": "[30]", "value": 4.34}, {"measurement": "Time", "setting": "[31]", "value": 10, "unit": "ms"}, {"measurement": "NOAEL", "setting": "[32]", "value": 150, "unit": "mg/kg"}, {"measurement": "AUC(0-t) at 24 h", "setting": "[33]", "value": 4, "unit": "µM·h"}, {"measurement": "Activity", "setting": "[34]", "value": "Non-Toxic"}, {"measurement": "solubility", "setting": "[35]", "value": 19, "unit": "µg/mL"}, {"measurement": "Fu", "setting": "[36]", "value": 0.7, "unit": "%"}, {"measurement": "Vdss", "setting": "[37]", "value": 5.4, "unit": "L/kg"}, {"measurement": "Fu", "setting": "[38]", "value": 0.6, "unit": "%"}, {"measurement": "IC50", "setting": "[39]", "value": 25, "unit": "nM"}]}]}
